From PubChem BioAssay
Sampled rows, rich in hits. Any-hit rate of the full collection: about 5.9%.
Cav32 inh – Cav3.2 calcium influx blockers – cell-based, Fluo-4 calcium fluorescence, FDSS, MLSMR library, primary screen; Voltage-dependent T-type calcium channel subunit alpha-1H (Homo sapiens), O95180; Cav3.2-expressing cells; hits give low values; B-score at 10 µM; hit rate 4% among 100,000; AID 449739, 2010;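 active = single-dose well whose peak fluorescence ratio is a statistical outlier from its plate by either plate-standardised score or position-corrected B-score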
Phagocytosis inh – inhibitors of macrophage phagocytosis, primary screen, imaging, J774A.1 cells, IgG beads. AID 1029, 2008. hit rate 0.07% among 110,000. inhibition, % at 5 µM. J774A.1 macrophage IgG-bead phagocytosis;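 active = inhibition above the mean of the plate negative controls plus 5 SD, cut at about 13% in these data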;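 note: phagocytic index as fraction of beads internalized from green versus red external bead signal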
DAT uptake mod – changed hDAT dopamine uptake under cocaine IC80, either direction, primary screen, cocaine antagonist project, cell-based, LLC-PK1 hDAT, [14C]-dopamine uptake, MLSMR; LLC-PK1 hDAT cells, [14C]-dopamine uptake with cocaine IC80; actives deviate in either direction; B-score at 10 µM; hit rate 1.3% among 110,000;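 active = Z score or B-score, a plate-position-corrected score, falls beyond the plate's 99.7% confidence bounds, in either direction; inactive = both scores lie inside the 99.7% bounds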
Target sequence (Q01959 whole entry, looked up): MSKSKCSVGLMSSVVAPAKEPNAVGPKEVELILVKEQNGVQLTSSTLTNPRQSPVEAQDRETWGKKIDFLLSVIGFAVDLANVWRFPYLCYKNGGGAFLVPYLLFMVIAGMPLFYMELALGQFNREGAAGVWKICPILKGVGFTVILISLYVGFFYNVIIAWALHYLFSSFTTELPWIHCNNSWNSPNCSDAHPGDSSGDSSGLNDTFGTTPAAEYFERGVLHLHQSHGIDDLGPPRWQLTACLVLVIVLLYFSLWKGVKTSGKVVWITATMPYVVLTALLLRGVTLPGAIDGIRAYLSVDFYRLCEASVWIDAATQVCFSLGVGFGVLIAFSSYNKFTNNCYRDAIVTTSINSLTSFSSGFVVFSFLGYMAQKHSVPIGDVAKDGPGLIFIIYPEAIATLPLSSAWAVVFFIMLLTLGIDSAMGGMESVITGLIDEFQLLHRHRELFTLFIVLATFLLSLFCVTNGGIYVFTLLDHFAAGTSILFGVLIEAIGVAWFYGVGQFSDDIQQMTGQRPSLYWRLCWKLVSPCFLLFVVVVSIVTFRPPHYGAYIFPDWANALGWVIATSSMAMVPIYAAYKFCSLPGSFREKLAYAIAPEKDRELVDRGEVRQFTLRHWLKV
Rev-RRE block – HIV-1 Rev-RRE binding inhibitors, primary screen, biochemical, FRET, protein-RNA interaction | P05866 | inhibition, % at 8 µM | Rev peptide-RRE RNA binding | AID 704, 2007 | hit rate 0.79% among 97,000;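 active = inhibition above the screen-wide mean plus 3 SD, cut at about 35% in these data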
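System: Cy5-labelled duplex RRE RNA binding fluorescein-labelled HIV Rev peptide; Signal: fluorescein-to-Cy5 FRET, 480 nm excitation; Also added: labelled Rev peptide; Compound: one concentration, 8 µM nominal; Buffer or medium: HEPES pH 7.5 salt buffer with EDTA; Read-out: % inhibition of FRET ratio versus controls; Schedule: 5 min preincubation and 15 min binding, 25 °C.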
Measles CPE – compounds protecting cells from measles virus cytopathic effect, primary screen, measles RdRp inhibitor project, single point, MLSMR library, absorbance | Measles virus-infected cells, CPE protection | protection (pct of control), % at 4 µM | hit rate 1.5% among 140,000 | AID 841, 2007; in the data active = protection mostly above about 24%, no sharp cut-off; inactive = mostly below about 26%
PTK2B oligo ant – antagonists of Pyk2 self-association, primary screen, Q293 cells, FERM NanoBiT luminescence, HTS; Protein-tyrosine kinase 2-beta (Homo sapiens), Q14289; hits give low values; z-score (the deposit names both 25 µM and 10 µM); hit rate 0.83% among 99,000;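 active = Z-score of -3 or lower, scaled per plate to the spread of control and sample wells; inactive = z-score above -3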;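 note: negative z-score means lost luminescence so less FERM oligomerization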
Hits are given with their value; i = inactive; nt = no result shown; + = active, no number; [ ] = another dose, or the depositor's remark.

SMILES	Cav32 inh	Phagocytosis inh	DAT uptake mod	Rev-RRE block	Measles CPE	PTK2B oligo ant
CC(C)CN(CC(C)C)S(=O)(=O)N1CCC(C(=O)NCc2cccs2)CC1	-3.7	i	i	i	i	i
N#Cc1nc(COc2ccccc2F)oc1N1CCCCCC1	-5.9	i	i	i	i	i
CC(C)C(NC(=O)c1ccc(F)cc1)C(=O)OCC(=O)N1CC(=O)Nc2ccccc21 (configuration not stated)	nt	i	nt	nt	i	nt
Cc1c(NC(=O)COC(=O)C(c2ccc(Cl)cc2)C(C)C)c(=O)n(-c2ccccc2)n1C (configuration not stated)	i	i	-7.9	i	i	i
Cc1c(NC(=O)c2c(F)cccc2F)c(=O)n(-c2ccccc2)n1C	i	i	i	i	i	i
O=C(Nc1ccc(Cl)c(Cl)c1)N1CC=CCC1	i	i	i	nt	i	i
O=C(COC(=O)Cn1cnc2ccccc2c1=O)Nc1cc(Cl)ccc1[N+](=O)[O-]	nt	i	nt	nt	i	nt
O=C(CSc1nc(C2CC2)nc2ccccc12)NCc1ccc2c(c1)OCO2	nt	i	nt	i	i	nt
CCN(CC)c1ccc(/C=C2\CCC(/C=C(\C#N)C(=O)Nc3ccccc3F)=C2N2CCOCC2)cc1	nt	+[fluoresces]	nt	nt	i	nt
O=C(NCCC1=CCCCC1)C1CCN(S(=O)(=O)c2cccs2)CC1	i	i	i	i	i	i
COc1ccc(C2/C=C\CN(C(=O)NC(C)C)CC(=O)N2Cc2ccc(F)cc2)cc1 (configuration not stated)	i	nt	i	nt	nt	nt
CCOC(=O)c1[nH]c2ccc(OC)cc2c1NC(=S)N1CCN(c2ccccc2)CC1	nt	i	nt	nt	31.0	nt
CCOC(=O)C1=C(C)OC(N)=C(C#N)C1C1CCCCC1 (configuration not stated)	i	i	i	nt	i	i
COc1cc(C(=O)OCC(=O)Nc2c(F)c(F)c(F)c(F)c2F)cc(OC)c1OC	i	i	3.7	i	i	i
Cc1c(NC(=O)COC(=O)c2cc(-c3ccc(-c4ccccc4)cc3)nc3ccccc23)c(=O)n(-c2ccccc2)n1C	nt	i	nt	nt	38	nt
